# Sampled rows, rich in hits. Any-hit rate of the full collection: about 2.9%.
# HSP90 refold inh = HSP90 inhibitors, primary screen, cell lysate, luminescence; Heat shock protein HSP 90 (rabbit reticulocyte lysate; luciferase refolding); Rabbit reticulocyte lysate, luciferase refolding luminescence, 3 h; inhibition, % at 5.6 µM; 0.91% of 290,000 active; AID 1789, 2009;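 active means inhibition above the screen-wide mean plus 3 SD, computed separately per campaign, cut at about 16% in these data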;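 further: inhibitors lower the luminescence because luciferase stays unfolded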
# SENP6 block = SENP6 protease inhibitors, primary screen, biochemical, luminescence, uHTS; Recombinant SENP6 catalytic domain, aminoluciferin luminescence; 1.8% of 330,000 active; AID 2599, 2010; Sentrin-specific protease 6 (Homo sapiens), Q9GZR1; inhibition, % at 10 µM;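 active means inhibition above about 50% at the single tested dose, limit read from the data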
# SENP8 block-1 = SENP8 protease inhibitors, primary screen, biochemical, luminescence; Sentrin-specific protease 8 (Homo sapiens), Q96LD8; purified SENP8, Z-RLRGG-aminoluciferin cleavage; inhibition, % at 10 µM; 1.2% of 330,000 active; AID 2540, 2010; in the data active means inhibition above about 50%
# Target sequence (Q96LD8 whole entry, looked up): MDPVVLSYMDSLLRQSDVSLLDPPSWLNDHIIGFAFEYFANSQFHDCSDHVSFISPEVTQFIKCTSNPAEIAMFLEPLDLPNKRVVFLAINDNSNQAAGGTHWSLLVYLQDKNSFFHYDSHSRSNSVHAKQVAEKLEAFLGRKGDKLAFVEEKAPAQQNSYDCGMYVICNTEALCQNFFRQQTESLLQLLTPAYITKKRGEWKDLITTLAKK
# SENP1 inh = human SENP1 catalytic domain inhibitors, primary screen, biochemical, FRET, uHTS; recombinant SENP1 catalytic domain, CyPet-SUMO1-YPet FRET cleavage; inhibition, % at 10 µM; 0.21% of 360,000 active;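 active means inhibition at least 30% at 10 µM, raw YFP signal under a set limit, fluorescence ratio 0.5 to 1.5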
# Target sequence (Q9P0U3 419-644 limits assumed): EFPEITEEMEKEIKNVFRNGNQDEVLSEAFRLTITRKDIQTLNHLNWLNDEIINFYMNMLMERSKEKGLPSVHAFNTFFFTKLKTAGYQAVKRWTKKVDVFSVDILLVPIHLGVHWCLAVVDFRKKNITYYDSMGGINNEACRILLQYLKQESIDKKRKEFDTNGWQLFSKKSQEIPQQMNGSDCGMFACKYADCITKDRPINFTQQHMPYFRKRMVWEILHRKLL
#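 Test system: recombinant human SENP1 catalytic domain, His6-tagged / Medium: pH 8 Tris buffer with EDTA, NaCl, BME, BSA, NP40, catalase / Also added: SUMO1 FRET substrate flanked by Cypet and Ypet, 25 nM / Times: 50 min reaction at room temperature / Signal: FRET, CFP and YFP emission / Control set: no-enzyme low control and enzyme-plus-DMSO high control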
# SENP8 block-2 = human SENP8 protease inhibitors, primary screen, biochemical, fluorescence, Nedd8 protein substrate, uHTS; Sentrin-specific protease 8 (Homo sapiens), Q96LD8; recombinant SENP8; inhibition, % at 20 µM; 0.64% of 360,000 active; in the data active means inhibition mostly above about 40%, no sharp cut-off; inactive means mostly below about 27%
# SENP7 inh = SENP7 protease inhibitors, primary screen, biochemical, luminescence, uHTS; Sentrin-specific protease 7 (Homo sapiens), Q9BQF6; recombinant SENP7, Z-RLRGG-aminoluciferin luminescence, 40 min; inhibition, % at 5 µM; 1.5% of 330,000 active; AID 434973, 2010;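 active means inhibition above about 50% at the single test dose, limit read from the data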
# SENP8 confirm = SENP8 protease inhibitors, retest, confirmation, biochemical, luminescence, single concentration | shares compounds with SENP7 inh | inhibition, % at 12.5 µM | Recombinant SENP8, Z-RLRGG-aminoluciferin luminescence, 60 min | 40% of 6,200 active;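 active means mean inhibition across replicates above about 50%, limit read from the data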
# SENP6 confirm = SENP6 protease inhibitors, confirmation, biochemical, luminescence, single concentration; shares compounds with SENP7 inh; recombinant SENP6, Z-RLRGG-aminoluciferin luminescence; inhibition, % at 12.5 µM; 58% of 6,200 active
# SENP7 conf = SENP7 protease inhibitors, retest, confirmation, biochemical, luminescence, single concentration; recombinant SENP7, Z-RLRGG-aminoluciferin luminescence, 40 min; shares compounds with SENP7 inh; 69% of 6,200 active; inhibition, % at 12.5 µM
# Casp3 SENP sel = caspase-3 protease inhibitors, confirmation, selectivity assay for SENP inhibitor project, biochemical, single concentration. shares compounds with SENP7 inh. purified caspase-3, Z-DEVD-aminoluciferin luminescence, 60 min. inhibition, % at 12.5 µM. 60% of 6,200 active;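 active means mean inhibition above about 50%, limit read from the data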
# Target sequence (P42574 28-227 limits assumed): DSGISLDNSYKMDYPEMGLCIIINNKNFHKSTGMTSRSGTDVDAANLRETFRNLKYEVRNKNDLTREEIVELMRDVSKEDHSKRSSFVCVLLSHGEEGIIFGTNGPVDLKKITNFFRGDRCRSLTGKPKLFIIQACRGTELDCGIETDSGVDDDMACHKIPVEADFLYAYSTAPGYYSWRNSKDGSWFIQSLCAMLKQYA
# SENP luc ctr = luminescence interference (SENP counter-screen) | shares compounds with SENP7 inh | inhibition, % at 12.5 µM | 39% of 6,200 active | Pre-incubated SENP8/Z-RLRGG-aminoluciferin, luciferase luminescence interference;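 active means mean inhibition above about 50% when retested at one dose, limit read from the data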
# Hits are given with their value; 0 = inactive; - = no result given.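 How the source made its calls, unless noted: active means mean inhibition above about 50% in the one-dose retest (limit read from the data); inactive means the rest.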
SMILES,HSP90 refold inh,SENP6 block,SENP8 block-1,SENP1 inh,SENP8 block-2,SENP7 inh,SENP8 confirm,SENP6 confirm,SENP7 conf,Casp3 SENP sel,SENP luc ctr
CCC(=O)Nc1ccc(NC(=O)c2ccccn2)cn1,0,0,0,0,0,0,-,-,-,-,-
CCN(C(=O)COC(=O)c1cc(-c2ccc3cc(OC)ccc3c2)nc2ccccc12)C1CCS(=O)(=O)C1 (stereo not drawn),0,94,89,-,-,92,0,74,0,77,0
CN1C(=O)/C(=C/c2coc3ccc(O)cc3c2=O)SC1=S,0,79,56,0,0,80,0,0,0,0,0
COCCCNC(=O)COC(=O)c1ccc(-c2nc3ccccc3s2)s1,0,86,82,0,0,86,61,66,91,78,59
C/C(=N/N=C/c1ccccc1O)c1ccccc1O,0,60,55,0,0,86,0,0,0,0,0
Cc1ccc(-c2noc(-c3ccccc3F)n2)cc1,0,96,76,0,0,97,73,95,101,85,68
O[C@@H]1CN(Cc2cccs2)[C@@H](c2ccc(Cl)cc2)C[C@H]1n1cc(C2CC2)nn1,-,-,-,0,0,-,-,-,-,-,-
CN(CC(=O)Nc1ccc(F)cc1[N+](=O)[O-])C1CCS(=O)(=O)C1 (stereo not drawn),-,0,0,0,0,0,-,-,-,-,-
O=C(Nc1ccccc1)c1cc(C2COCCN2C(=O)C2CC2)on1 (stereo not drawn),-,-,-,0,0,-,-,-,-,-,-
OCc1ccc(N=Nc2ccccc2)cc1,-,0,0,0,0,54.9,0,0,73.5,51.7,53.2
O=C(NC1CC1)c1cc2cc3ccccc3nc2s1,0,0,0,0,0,0,-,-,-,-,-
O=C(C#Cc1ccccc1)Nc1cccc(F)c1,0,81,71,0,0,84,85,83,93,67,75
O=C(Nc1ccc(-c2nc3ccccc3[nH]2)cc1)c1ccco1,0,91,84,0,0,86,87,87,96,88,65
CCOC(=O)Nc1ccc(C(=O)Oc2ccccc2)c(O)c1,0,0,0,0,0,53,0,0,69,0,0
NC(=O)CC1Nc2cccc3cccc(c23)NC1=O (stereo not drawn),0,91,77,0,0,0,0,0,0,0,0
Cc1cc(C)nc(NC(=O)/C=C/c2cccs2)c1,0,0,0,0,0,54,0,0,72,55,55
CCc1nc2ccc(C(=O)NCCCN3CCCC3=O)cn2c1N(C)Cc1ccc(OC)cc1,-,-,-,0,0,-,-,-,-,-,-
ON=Cc1ccnc2ccccc12,-,-,-,0,0,-,-,-,-,-,-
Cc1nnc(NC(=O)c2cccc(F)c2)s1,0,0,0,0,0,0,-,-,-,-,-
CCS(=O)(=O)NCc1csc(-c2ccccc2)n1,0,0,0,0,0,0,-,-,-,-,-
Cc1ccc(OC/C(O)=C(\C#N)c2nc3ccccc3s2)cc1,0,70,76,0,0,0,78,80,76,75,0
Cc1cc(NS(=O)(=O)c2ccc(NC(=O)COc3ccc(Br)cc3)cc2)nc(C)n1,0,0,0,0,0,0,-,-,-,-,-
COC(=O)CCC(NC(=O)c1cc(-c2ccc3c(c2)OCCO3)oc1C)C(=O)OC (stereo not drawn),0,0,0,0,0,0,-,-,-,-,-
Cc1cc(NC(=O)c2cccnc2Cl)ccc1NC(=O)c1cc2ccccc2o1,0,0,0,0,0,0,-,-,-,-,-
CC(=O)Nc1cccc(-c2cn3ccc(C)cc3n2)c1,0,0,0,0,0,0,-,-,-,-,-
SMILES,HSP90 refold inh,SENP6 block,SENP8 block-1,SENP1 inh,SENP8 block-2,SENP7 inh,SENP8 confirm,SENP6 confirm,SENP7 conf,Casp3 SENP sel,SENP luc ctr
C#CC(=O)CC1(CN(Cc2ccccc2)C(=O)OC(C)(C)C)CCCCC1,-,-,-,0,0,-,-,-,-,-,-
O=[N+]([O-])c1cccc(C=Nc2cccc3ccccc23)c1O,0,88,85,0,0,0,0,0,0,0,0
O=C(Nc1ccncc1)c1ccc2ccccc2c1,0,0,0,0,0,0,-,-,-,-,-
NC(=O)c1ccccc1N/C=C/C(=O)c1ccco1,0,73,0,0,0,0,72,69,87,86,72
COc1ccc(Nc2nnc(-c3ccncc3)s2)cc1Cl,0,73,66,0,0,96,0,0,0,54,0
CC(=O)Nc1cnc(-c2ccc3c(c2)OCO3)cn1,-,-,-,0,0,-,-,-,-,-,-
Cc1ccn(CCNC(=O)C2CCC(=O)N(Cc3ccc(Cl)cc3)C2)n1 (stereo not drawn),0,0,0,0,0,0,-,-,-,-,-
Cc1nc(NC(=O)c2ccccc2)sc1C,0,90,78,0,0,92,90,91,100,95,89
CN=C1S/C(=C\c2ccc(N3CCCC3)c(F)c2)C(=O)N1C,0,73,0,0,0,71,0,0,0,0,0
C/C(=N\NC(=O)C(O)c1ccccc1)c1ccc(Cl)s1 (stereo not drawn),0,0,0,0,0,0,-,-,-,-,-
O=C(CCN1C(=O)/C(=C/c2ccccc2Cl)SC1=S)NN1CCOCC1,0,0,0,0,0,52,0,0,0,0,0
CCN(CC(=O)NCc1cccs1)C(=O)c1ccc(N(C)S(=O)(=O)c2ccc(C)cc2)cc1,-,-,-,0,0,-,-,-,-,-,-
N=c1cc(C2(O)CCCCC2)n2c(nc3ccccc32)s1,0,62,0,0,0,58,0,0,80,62,54

# High-throughput results (PubChem)
